In the library only some 4.5% were active in any assay of this set; here they are far more common.
GPR7 antagonist = blocks human GPR7 receptor signaling; P48145; GPR7-expressing cells, fluorescence antagonist assay; inhibition, % at 4.4 µM; 290,000 compounds, 1.1% hits; AID 1861; in the data active = inhibition above about 16%, passing the limit was not always enough;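 also: cells stimulated with the agonist NPW; 0% = agonist with vehicle and 100% = vehicle without agonist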
Target sequence (P48145 whole entry, looked up): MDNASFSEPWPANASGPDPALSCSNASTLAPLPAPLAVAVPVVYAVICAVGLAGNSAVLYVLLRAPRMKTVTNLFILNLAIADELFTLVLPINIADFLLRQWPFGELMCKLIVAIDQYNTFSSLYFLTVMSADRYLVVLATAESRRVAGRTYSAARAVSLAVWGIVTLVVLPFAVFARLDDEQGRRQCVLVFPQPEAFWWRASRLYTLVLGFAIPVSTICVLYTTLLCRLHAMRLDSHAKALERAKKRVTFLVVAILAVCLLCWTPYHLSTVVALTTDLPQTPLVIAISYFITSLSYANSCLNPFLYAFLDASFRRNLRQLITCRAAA
OX1R antag-1 = blocks the human orexin 1 receptor; O43613; OX1R-expressing cells, FRET antagonist read-out; inhibition, % at 6.6 µM; 330,000 compounds, 1.8% hits; AID 485270; in the data active = inhibition mostly above about 38%, no sharp cut-off; inactive = mostly below about 40%;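 also: 0% = agonist challenge alone and 100% = reference antagonist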
Target sequence (O43613 whole entry, looked up): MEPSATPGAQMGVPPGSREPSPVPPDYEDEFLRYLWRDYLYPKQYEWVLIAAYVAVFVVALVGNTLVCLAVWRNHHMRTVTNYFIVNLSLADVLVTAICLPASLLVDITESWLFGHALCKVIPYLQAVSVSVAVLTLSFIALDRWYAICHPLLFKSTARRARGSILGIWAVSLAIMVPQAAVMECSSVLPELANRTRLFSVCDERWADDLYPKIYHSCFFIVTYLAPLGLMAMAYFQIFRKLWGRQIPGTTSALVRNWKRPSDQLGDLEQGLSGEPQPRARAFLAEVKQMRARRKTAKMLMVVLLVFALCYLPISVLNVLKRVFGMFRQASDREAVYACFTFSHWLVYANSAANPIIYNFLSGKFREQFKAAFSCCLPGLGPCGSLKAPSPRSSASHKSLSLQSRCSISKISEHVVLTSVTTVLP
CHO parental Ca = counter-screen: ATP calcium response change in parental CHO cells; inhibition, % at 5.6 µM; parental CHO-K1, ATP-induced calcium, Fluo-8 fluorescence; 330,000 compounds, 0.63% hits;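 active = inhibition above that plate's mean sample inhibition plus 3 SD, cut at about 26% in these data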;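 also: 0% = ATP-challenged DMSO wells and 100% = DMSO wells without ATP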
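Material – parental CHO cells · Reagent – ATP stimulus · Compound – single nominal dose of 5.6 µM per compound · Detection – Fluo-8 fluorescence · Read-out basis – percent inhibition of calcium signal · Controls – ATP-challenged DMSO wells low, unchallenged DMSO wells high · Repeats – no replicates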
TAAR1 ag = human TAAR1 agonism. Q96RJ0. CHO RD-HGA16 TAAR1, Fluo-8 calcium fluorescence; vehicle wells 0%, saturating PEA agonist 100%. activation, % at 3 µM. 360,000 compounds, 0.99% hits;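 active = activation above the mean activation of all test compounds in the run plus 3 SD, cut at about 38% in these data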
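Test system: RD-HGA16 (CHO) cells co-expressing Gα16 and hTAAR1 | Doses: Single dose, 3 µM | Schedule: 17-24 h seeding, 75 min 37 °C dye, 30 min RT | Evaluation: % activation from peak over basal fluorescence ratio, DMSO-to-PEA scaled | Technique: Kinetic Fluo-8 calcium fluorescence | Benchmarks: Low control DMSO, high control PEA (EC100)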
OX1R antag-2 = human HCRTR1 antagonism | 330,000 compounds, 0.43% hits | AID 434989 | inhibition, % at 5 µM | O43613 | CHO/OX1R cells, Fluo-8 calcium fluorescence, orexin A;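 active = inhibition above its plate's threshold, mean inhibition of all tested compounds on the plate plus 3 SD, cut at about 37% in these data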;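 also: 0% = orexin A challenge wells and 100% = SB-334867-A antagonist wells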
TAAR1 antag = human TAAR1 antagonism. 360,000 compounds, 1.5% hits. inhibition, % at 3 µM. Q96RJ0. CHO RD-HGA16 TAAR1, Fluo-8 calcium fluorescence, antagonist;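 active = inhibition above a per-plate cutoff, the mean inhibition of test compounds on that plate plus 3 SD, cut at about 49% in these data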;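 also: 0% = DMSO plus EC80 beta-PEA response and 100% = DMSO alone without agonist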
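System: CHO RD-HGA16 cells bearing hTAAR1. Reagent: EC80 β-phenethylamine stimulus. Schedule: seeding 17-24 h prior, 75-min 37 °C, 30-min RT dye loading. Signal: Fluo-8 intracellular calcium dye fluorescence, real-time kinetic reads. Read-out: % inhibition from peak post-agonist over basal fluorescence ratio. Benchmarks: vehicle wells and EC80 agonist wells. Replicates: n of 1.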
TAAR1 nonsel count = nonselective antagonist in TAAR1 antagonist counter-screen; inhibition, % at 3 µM; 2,400 compounds, 77% hits; AID 651780; counterscreen cell line, calcium fluorescence, antagonist mode; shares compounds with TAAR1 antag; in the data active = inhibition above about 22%;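 also: CHO-Ga16 host cells stimulated with ATP at an EC80 level; 0% = agonist EC80 plus vehicle and 100% = vehicle without agonist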
TAAR1 antag conf = confirmation of human TAAR1 antagonists; shares compounds with TAAR1 antag; AID 651785; inhibition, % at 3 µM; 2,400 compounds, 40% hits; TAAR1-expressing cells, fluorescence antagonist read-out; in the data active = inhibition above about 49%;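 also: CHO-Ga16 host cells challenged with agonist PEA near its EC80; 0% = agonist at EC80 plus vehicle and 100% = vehicle with no agonist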
Ga16 nonsel ag = nonselective Ga16 agonist in TAAR1 antagonist counter-screen; AID 651953; 2,400 compounds, 18% hits; Ga16-expressing cells, calcium fluorescence, agonist counterscreen; shares compounds with TAAR1 antag; activation, % at 3 µM; in the data active = activation above about 12%;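 also: 0% = vehicle wells and 100% = saturating stimulus response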
TAAR1 ag count = activates human TAAR1 in antagonist counter-screen | shares compounds with TAAR1 antag | hTAAR1 cell line, fluorescence activation, agonist mode | activation, % at 3 µM | 2,400 compounds, 2% hits; in the data active = activation above about 37%;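 also: CHO cells stably expressing TAAR1 with calcium dye readout; 0% = DMSO vehicle and 100% = full agonist response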
Active calls of the source: *.

Screening CC(C)(C)OC(=O)NCc1ccc(CNC(=O)c2nc[nH]c2C(=O)N2CCN(C(=O)OC(C)(C)C)CC2)cc1 returned OX1R antag-1 0.3, CHO parental Ca -21.3, TAAR1 ag 25.8, OX1R antag-2 -22.5, TAAR1 antag 61.0*, TAAR1 nonsel count 35.1*, TAAR1 antag conf 52.4*, Ga16 nonsel ag 16.3* and TAAR1 ag count 18.8.
Cc1ccccc1NC(=O)Cc1nc(CSc2nnc(-c3ccc4c(c3)OCO4)o2)cs1 was read as GPR7 antagonist 6.8, OX1R antag-1 34.8, CHO parental Ca -9.5, TAAR1 ag 15.4, OX1R antag-2 -7.9, TAAR1 antag 55.0*, TAAR1 nonsel count 25.3*, TAAR1 antag conf 36.9, Ga16 nonsel ag 8.2 and TAAR1 ag count 4.6.
Screening NC(=O)C1CCN(c2ncnc3c2c(-c2ccccc2)cn3-c2ccccc2)CC1 returned GPR7 antagonist -8.2, OX1R antag-1 12.8, CHO parental Ca -4.2, TAAR1 ag 7.9, OX1R antag-2 -18.6, TAAR1 antag 64.3*, TAAR1 nonsel count 25.0*, TAAR1 antag conf 41.0, Ga16 nonsel ag 8.6 and TAAR1 ag count 8.1.
For N#CCCCCN1CCCC1 the results were GPR7 antagonist -11.3, TAAR1 ag 2.9 and TAAR1 antag -10.9.
Screening CC(=O)n1cc([C@@H]2C=C(C(=O)N3CCN(Cc4ccccc4)CC3)O[C@H](OCc3ccc(CO)cc3)C2)c2ccccc21 returned GPR7 antagonist -9.3, OX1R antag-1 26.5, CHO parental Ca -29.7, TAAR1 ag 14.8, OX1R antag-2 -8.7, TAAR1 antag 52.1*, TAAR1 nonsel count 17.5, TAAR1 antag conf 33.9, Ga16 nonsel ag 9.4 and TAAR1 ag count 13.8.
Screening CC(C)c1ccc(NC(=O)CSc2n[nH]c(=O)n2-c2ccc3c(c2)OCCO3)cc1 returned GPR7 antagonist -13.5, OX1R antag-1 6.0, CHO parental Ca -24.1, TAAR1 ag 1.7, OX1R antag-2 -26.5 and TAAR1 antag -15.9.
Screening Cc1ccc(CCN2CCN=C2N(C)C)cc1 returned GPR7 antagonist -2.6, OX1R antag-1 8.5, CHO parental Ca -10.2, TAAR1 ag 0.6, OX1R antag-2 -1.4 and TAAR1 antag -6.8.
Screening c1ccc(COc2cccc(-c3cc4nc(NCCc5ccncc5)ccn4n3)c2)cc1 returned TAAR1 ag 11.6, TAAR1 antag 71.4*, TAAR1 nonsel count 38.2*, TAAR1 antag conf 50.9*, Ga16 nonsel ag 9.2 and TAAR1 ag count 17.3.
COc1ccccc1NC(=O)Nc1nc(CC(=O)NCc2c(F)cccc2F)cs1 was read as OX1R antag-1 24.4, CHO parental Ca -29.6, TAAR1 ag 11.3, OX1R antag-2 -19.8, TAAR1 antag 58.1*, TAAR1 nonsel count 29.2*, TAAR1 antag conf 44.7, Ga16 nonsel ag 10.5 and TAAR1 ag count 11.0.
For CCN(CC(=O)NCc1ccc(Cl)cc1)S(=O)(=O)c1ccc(NC(C)=O)cc1 the results were GPR7 antagonist 8.5, OX1R antag-1 2.6, CHO parental Ca -14.6, TAAR1 ag 19.1, OX1R antag-2 -12.5, TAAR1 antag 77.7*, TAAR1 nonsel count 20.9, TAAR1 antag conf 46.6, Ga16 nonsel ag 9.1 and TAAR1 ag count 11.1.
Cc1ccc(NC(=O)c2cc(-c3cc(F)ccc3OCC3CCCO3)n[nH]2)cc1NS(C)(=O)=O (stereo not drawn) was read as TAAR1 ag 13.5 and TAAR1 antag 45.8.
CCN(CC(=O)Nc1ccc(NC(C)=O)cc1)C(=O)c1ccccc1Sc1ccccc1C#N was read as OX1R antag-1 10.1, CHO parental Ca -13.4, TAAR1 ag 10.6, OX1R antag-2 -6.5, TAAR1 antag 50.7*, TAAR1 nonsel count 27.1*, TAAR1 antag conf 37.3, Ga16 nonsel ag 4.6 and TAAR1 ag count 2.4.
For COc1cc2ccc(C=O)cc2cc1OC the results were TAAR1 ag 1.2 and TAAR1 antag -18.7.
CC1=Nc2ccccc2/C1=C\c1nc(-c2ccccc2)oc1O was read as GPR7 antagonist -2.2, OX1R antag-1 26.3, CHO parental Ca 13.5, TAAR1 ag 7.0, OX1R antag-2 19.5 and TAAR1 antag 27.8.
Screening O=C(C=Cc1cccs1)c1ccc(Cl)s1 returned TAAR1 ag -2.5 and TAAR1 antag -2.7.
Screening CC(C)(C)OC(=O)C[C@H]1C/C=C\C[C@H](CC(=O)N(CCO)Cc2ccccc2)C(=O)N[C@@H](Cc2ccccc2)COC1=O returned OX1R antag-1 3.5, CHO parental Ca -34.5, TAAR1 ag 11.9, OX1R antag-2 -28.5 and TAAR1 antag 32.2.
For O=C(NCCc1ccccc1)c1cccc2c1C(=O)c1ccc(N3CCOCC3)cc1S2(=O)=O the results were OX1R antag-1 8.8, CHO parental Ca -9.2, TAAR1 ag 27.3, OX1R antag-2 -2.8, TAAR1 antag 50.5*, TAAR1 nonsel count 23.8*, TAAR1 antag conf 43.4, Ga16 nonsel ag 9.5 and TAAR1 ag count 10.3.
`Cc1ccc(S(=O)(=O)Nc2cc(=O)[nH]c(SCC(=O)Nc3cccc(C)c3)n2)cc1` gave GPR7 antagonist -14.0, OX1R antag-1 24.7, CHO parental Ca -4.9, TAAR1 ag 0.9, OX1R antag-2 -9.9 and TAAR1 antag -22.2.
COC(=O)c1ccccc1NC(=O)CSc1nnnn1-c1ccc(C)cc1C was read as GPR7 antagonist 12.1, OX1R antag-1 -3.2, CHO parental Ca -0.2, TAAR1 ag 14.3, OX1R antag-2 -26.5, TAAR1 antag 50.4*, TAAR1 nonsel count 29.5*, TAAR1 antag conf 32.2, Ga16 nonsel ag 4.3 and TAAR1 ag count 2.9.
COc1cccc(NC(=O)/C=C/c2ccco2)c1 was read as GPR7 antagonist -6.8, OX1R antag-1 12.6, CHO parental Ca 1.4, TAAR1 ag 0.0, OX1R antag-2 -17.4 and TAAR1 antag 18.8.
`COc1ccccc1C(=O)C1CCCN(C(=O)CCn2cnnn2)C1` (stereo not drawn) gave GPR7 antagonist -12.4, OX1R antag-1 12.7, CHO parental Ca -4.9, TAAR1 ag 0.1, OX1R antag-2 -8.9 and TAAR1 antag -11.2.
